From ChEMBL document CHEMBL4196230, “Design, Synthesis, and Blood-Brain Barrier Transport Study of Pyrilamine Derivatives as Histone Deacetylase Inhibitors” (ACS Med Chem Lett, 2018) come the findings set out here.

Structures are written as SMILES.

In data set [1] the target is T1, Protein deacetylase HDAC6 (Mus musculus) (UniProt Q9Z2V5).
T1 sequence (whole entry): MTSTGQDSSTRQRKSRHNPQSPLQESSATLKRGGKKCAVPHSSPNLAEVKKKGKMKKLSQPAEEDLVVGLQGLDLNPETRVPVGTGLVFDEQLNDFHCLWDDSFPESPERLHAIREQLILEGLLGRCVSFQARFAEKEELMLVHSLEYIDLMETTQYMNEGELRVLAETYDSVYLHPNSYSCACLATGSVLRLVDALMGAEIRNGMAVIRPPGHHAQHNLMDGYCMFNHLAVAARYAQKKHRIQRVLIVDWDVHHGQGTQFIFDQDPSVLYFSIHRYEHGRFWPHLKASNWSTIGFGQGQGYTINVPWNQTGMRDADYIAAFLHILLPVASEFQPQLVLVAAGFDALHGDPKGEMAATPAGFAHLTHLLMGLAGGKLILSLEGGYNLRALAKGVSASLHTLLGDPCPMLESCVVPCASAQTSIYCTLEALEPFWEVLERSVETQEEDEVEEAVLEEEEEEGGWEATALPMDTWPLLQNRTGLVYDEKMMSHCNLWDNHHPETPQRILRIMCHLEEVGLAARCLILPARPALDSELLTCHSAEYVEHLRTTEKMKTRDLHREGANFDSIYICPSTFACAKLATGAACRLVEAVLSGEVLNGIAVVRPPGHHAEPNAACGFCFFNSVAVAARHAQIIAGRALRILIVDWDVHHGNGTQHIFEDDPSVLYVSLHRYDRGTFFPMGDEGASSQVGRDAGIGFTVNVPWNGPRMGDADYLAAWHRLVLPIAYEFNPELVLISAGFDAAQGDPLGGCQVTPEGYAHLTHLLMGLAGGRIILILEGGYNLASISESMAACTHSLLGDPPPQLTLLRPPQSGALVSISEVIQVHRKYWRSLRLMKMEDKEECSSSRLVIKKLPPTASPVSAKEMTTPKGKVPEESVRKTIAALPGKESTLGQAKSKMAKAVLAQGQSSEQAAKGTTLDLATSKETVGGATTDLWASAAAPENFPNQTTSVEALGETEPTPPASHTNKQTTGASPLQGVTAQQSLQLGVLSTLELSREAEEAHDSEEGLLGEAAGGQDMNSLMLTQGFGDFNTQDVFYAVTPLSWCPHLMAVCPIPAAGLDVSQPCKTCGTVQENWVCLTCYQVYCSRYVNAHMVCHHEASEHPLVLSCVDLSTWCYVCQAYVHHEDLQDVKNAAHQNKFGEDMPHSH
Put plainly: Inhibition of mouse HDAC6 expressed in 293T cells at 100 uM using Ac-KGLGK(Ac)-MCA as substrate measured after 30 mins by fluorescence assay relative to control.

The target of data set [2] is Histone deacetylase 1 (Homo sapiens, UniProt Q13547). The data set is described as follows: Inhibition of recombinant human C-terminal FLAG/His-tagged HDAC1 expressed in baculovirus infected Sf9 insect cells using HDAC substrate 3 measured after 30 mins by fluorescence assay.
Chain of Histone deacetylase 1 (Q13547 whole entry, the tested form may be a part): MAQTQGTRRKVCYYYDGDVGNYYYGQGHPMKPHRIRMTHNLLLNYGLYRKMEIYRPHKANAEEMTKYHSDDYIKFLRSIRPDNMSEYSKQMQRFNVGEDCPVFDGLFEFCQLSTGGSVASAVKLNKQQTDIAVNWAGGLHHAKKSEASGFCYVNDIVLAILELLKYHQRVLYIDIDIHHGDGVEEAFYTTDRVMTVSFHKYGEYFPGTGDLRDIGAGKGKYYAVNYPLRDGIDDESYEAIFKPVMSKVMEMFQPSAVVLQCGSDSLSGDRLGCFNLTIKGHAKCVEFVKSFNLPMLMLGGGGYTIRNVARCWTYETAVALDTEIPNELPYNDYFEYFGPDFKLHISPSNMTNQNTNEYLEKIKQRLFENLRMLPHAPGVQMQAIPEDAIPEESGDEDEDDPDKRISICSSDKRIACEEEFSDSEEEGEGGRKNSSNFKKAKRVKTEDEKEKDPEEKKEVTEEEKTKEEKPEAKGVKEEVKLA
Data set [3] has as its target Histone deacetylase 4 (Homo sapiens) (UniProt P56524). Put plainly: Inhibition of N-terminal GST tagged/C-terminal His tagged human recombinant HDAC4 (627 to 1084 residues) expressed in baculovirus infected insect cells at 30 uM using HDAC class 2a substrate measured after 30 mins by fluorescence assay relative to control.
The target of data set [4] is Histone deacetylase 9 (Homo sapiens) (UniProt Q9UKV0). The data set is described as follows: Inhibition of recombinant human C-terminal His-tagged HDAC9 (604 to 1066 residues) expressed in baculovirus infected insect cells at 30 uM using HDAC class 2a substrate measured after 30 mins by fluorescence assay relative to control.
Chain of Histone deacetylase 9 (Homo sapiens) (Q9UKV0 whole entry, the tested form may be a part): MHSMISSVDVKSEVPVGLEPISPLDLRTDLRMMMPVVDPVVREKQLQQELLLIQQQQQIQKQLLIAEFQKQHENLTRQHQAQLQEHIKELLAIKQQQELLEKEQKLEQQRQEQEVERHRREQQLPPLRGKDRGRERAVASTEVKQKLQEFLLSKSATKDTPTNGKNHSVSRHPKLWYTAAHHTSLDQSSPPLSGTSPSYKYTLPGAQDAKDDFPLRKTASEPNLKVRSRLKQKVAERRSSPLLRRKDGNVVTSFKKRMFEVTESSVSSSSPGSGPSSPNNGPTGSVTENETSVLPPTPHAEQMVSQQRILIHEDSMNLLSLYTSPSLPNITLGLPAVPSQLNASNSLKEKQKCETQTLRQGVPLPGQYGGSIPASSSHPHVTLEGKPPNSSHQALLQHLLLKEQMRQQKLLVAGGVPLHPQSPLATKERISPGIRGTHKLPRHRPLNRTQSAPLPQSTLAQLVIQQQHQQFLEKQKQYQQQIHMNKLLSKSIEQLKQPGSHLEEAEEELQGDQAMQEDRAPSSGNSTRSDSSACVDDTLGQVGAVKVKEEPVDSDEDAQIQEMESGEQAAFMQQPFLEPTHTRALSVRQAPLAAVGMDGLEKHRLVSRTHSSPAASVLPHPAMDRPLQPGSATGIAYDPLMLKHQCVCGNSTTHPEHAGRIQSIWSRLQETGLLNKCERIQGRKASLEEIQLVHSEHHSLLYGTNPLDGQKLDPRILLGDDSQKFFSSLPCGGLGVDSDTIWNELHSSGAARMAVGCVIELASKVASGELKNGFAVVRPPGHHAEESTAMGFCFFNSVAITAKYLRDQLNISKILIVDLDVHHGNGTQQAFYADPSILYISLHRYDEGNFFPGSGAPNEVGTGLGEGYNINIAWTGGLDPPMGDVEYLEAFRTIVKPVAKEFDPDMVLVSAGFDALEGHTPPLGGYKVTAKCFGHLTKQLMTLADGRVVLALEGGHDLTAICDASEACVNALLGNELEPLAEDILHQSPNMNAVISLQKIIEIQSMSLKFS
In data set [5] the target is T2, Histone deacetylase 11 (Homo sapiens) (UniProt Q96DB2).
T2 sequence (whole entry): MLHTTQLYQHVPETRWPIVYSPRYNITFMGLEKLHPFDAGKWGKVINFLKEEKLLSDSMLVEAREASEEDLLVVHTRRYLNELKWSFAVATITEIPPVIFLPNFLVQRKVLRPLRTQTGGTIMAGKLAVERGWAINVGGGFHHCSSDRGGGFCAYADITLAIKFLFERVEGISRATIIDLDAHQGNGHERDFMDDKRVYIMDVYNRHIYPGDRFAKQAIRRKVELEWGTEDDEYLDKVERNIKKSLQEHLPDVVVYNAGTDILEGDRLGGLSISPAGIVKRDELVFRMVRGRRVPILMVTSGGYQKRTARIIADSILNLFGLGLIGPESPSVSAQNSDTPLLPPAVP
The data set is described as follows: Inhibition of recombinant human full length HDAC11 expressed in baculovirus infected insect cells at 30 uM using HDAC class 2a substrate measured after 30 mins by fluorescence assay relative to control.

The nature of data set [6]: Substrate activity at PYSOCA in human CMEC/D3 cells assessed as transporter-mediated drug uptake clearance assessed per mg protein at 37degC. It is filed as ADME, cell-based. In a few lines:
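Uptake by hCMEC/D3 cells followed over time at 37 °C or 4 °C. Clearance was calculated from the initial linear slope, expressed per mg protein. Mean ± S.E., n = 4.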

Data set [7] in a line: Substrate activity at PYSOCA in human CMEC/D3 cells assessed as Vmax for transporter-mediated drug uptake assessed per mg protein measured for 2 mins at 37degC. It is filed as ADME, cell-based. In a few lines:
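Uptake by hCMEC/D3 cells measured over a range of concentrations at 37 °C for 2 min. Km and Vmax were obtained by fitting to Eq. 1. Mean ± S.E., n = 4.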

Data set [8] is described as follows: Substrate activity at PYSOCA in human CMEC/D3 cells assessed as transporter-mediated drug uptake measured for 2 mins at 37degC in presence of metabolic inhibitor NaN3. It counts as ADME, cell-based. The method in brief:
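To deplete cellular ATP, hCMEC/D3 cells were pretreated with 0.1% NaN3 for 20 min. Uptake was then measured at 37 °C for 2 min. Mean ± S.E., n = 4.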

The nature of data set [9]: Substrate activity at PYSOCA in human CMEC/D3 cells assessed as transporter-mediated drug uptake measured for 2 mins at 37degC in presence of pyrilamine. It counts as ADME, cell-based.
The nature of data set [10]: Substrate activity at PYSOCA in human CMEC/D3 cells assessed as transporter-mediated drug uptake measured for 2 mins at 37degC in presence of diphenhydramine. It is filed as ADME, cell-based. In a few lines: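 Uptake by hCMEC/D3 cells was measured at various substrate concentrations, at 37 °C for 2 min, with or without diphenhydramine (100 µM). Data were analysed by Michaelis-Menten and Lineweaver-Burk plots using nonlinear least-squares regression (Eqs. 1 and 2). Mean ± S.E., n = 4.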

Data set [11] in a line: Substrate activity at PYSOCA in human CMEC/D3 cells assessed as transporter-mediated drug uptake measured for 2 mins at 37degC in presence of tramadol. It counts as ADME, cell-based.
A short description of data set [12]: Substrate activity at PYSOCA in human CMEC/D3 cells assessed as transporter-mediated drug uptake measured for 2 mins at 37degC in presence of clonidine. It counts as ADME, cell-based.
Data set [13] is described as follows: Substrate activity at PYSOCA in human CMEC/D3 cells assessed as transporter-mediated drug uptake measured for 2 mins at 37degC in presence of decynium-22. It is filed as ADME, cell-based.
Data set [14] in a line: Substrate activity at PYSOCA in human CMEC/D3 cells assessed as transporter-mediated drug uptake measured for 2 mins at 37degC in presence of L-carnitine. It is filed as ADME, cell-based.

Chain of Histone deacetylase 4 (Homo sapiens) (P56524 whole entry, the tested form may be a part): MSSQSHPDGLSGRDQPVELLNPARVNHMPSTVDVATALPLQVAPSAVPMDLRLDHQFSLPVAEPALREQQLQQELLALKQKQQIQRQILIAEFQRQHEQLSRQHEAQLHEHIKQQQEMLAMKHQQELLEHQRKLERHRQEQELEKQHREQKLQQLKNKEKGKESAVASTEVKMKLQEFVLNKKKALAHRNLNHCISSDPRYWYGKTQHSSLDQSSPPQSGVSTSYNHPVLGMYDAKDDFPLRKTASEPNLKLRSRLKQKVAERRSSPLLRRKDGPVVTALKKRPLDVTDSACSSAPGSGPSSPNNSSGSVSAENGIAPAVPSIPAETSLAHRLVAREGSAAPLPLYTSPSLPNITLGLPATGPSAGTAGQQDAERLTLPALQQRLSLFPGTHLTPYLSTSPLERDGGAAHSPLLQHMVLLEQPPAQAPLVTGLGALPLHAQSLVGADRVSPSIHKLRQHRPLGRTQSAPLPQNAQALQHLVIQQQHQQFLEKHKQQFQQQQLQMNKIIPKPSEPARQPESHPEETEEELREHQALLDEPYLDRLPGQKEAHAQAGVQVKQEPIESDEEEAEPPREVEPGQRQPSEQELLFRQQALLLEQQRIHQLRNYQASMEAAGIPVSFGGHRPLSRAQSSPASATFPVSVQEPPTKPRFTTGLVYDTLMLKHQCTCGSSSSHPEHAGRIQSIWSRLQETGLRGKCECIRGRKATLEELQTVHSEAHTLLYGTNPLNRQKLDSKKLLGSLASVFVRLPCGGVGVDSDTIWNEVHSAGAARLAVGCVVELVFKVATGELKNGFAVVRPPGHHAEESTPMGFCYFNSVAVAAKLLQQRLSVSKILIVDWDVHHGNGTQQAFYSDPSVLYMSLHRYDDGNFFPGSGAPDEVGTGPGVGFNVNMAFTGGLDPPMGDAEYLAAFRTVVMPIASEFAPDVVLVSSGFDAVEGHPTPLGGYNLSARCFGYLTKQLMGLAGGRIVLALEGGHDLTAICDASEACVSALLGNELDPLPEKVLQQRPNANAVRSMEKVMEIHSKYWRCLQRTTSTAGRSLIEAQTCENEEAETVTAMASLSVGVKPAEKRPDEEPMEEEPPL

By inhibition is commonly meant the drop in the measured response relative to a control, in per cent. Usually IC50 stands for the point on the concentration scale where inhibition reaches its midpoint. By Vmax is commonly meant the top rate of the reaction or transport when substrate is in excess. Consider `COc1ccc(CN(CCN(C)C)c2ccc(C(=O)Nc3ccccc3N)cn2)cc1`, for which the inhibition is 11% in [1], < 10% in [3], < 10% in data set [4] and < 10% in data set [5]. For the same compound, the half-maximal inhibitory concentration (IC50) in data set [2] stood at 1500 nM. Besides, the CL in data set [6] came out at 107 µL/min. The maximal velocity (Vmax) in [7] amounted to 5.17 nmol/min. Moreover, the Activity result in data set [8] is given as “Not Active”; in data set [9], “Not Active”; in [10], “Not Active”; in data set [11], “Not Active”; in data set [12], “Not Active”; in data set [13] it was “Active”. In addition, the outcome in [14] was Active.
